This note sets out measurements from PubChem BioAssay.

Active and inactive are the calls of the source.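 The calls were made as follows, unless noted: active = viability loss from added drug above about 55%, and viability with drug at most 40%, in both replicates (limit read from the data, passing the limit was not always enough); inconclusive = both conditions met in only one replicate; inactive = neither replicate meets both conditions.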

A short description of assay [1]: reduced viability of SK-BR-3 breast cancer cells – cell-based, 24 h, human, pilot screen (AID 572;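 active = viability at or below 10% of carrier control in both of two separate runs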;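 also: compound exposure lasted between 18 and 24 h rather than exactly 24 h; 100% = carrier-treated control wells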). To be noted: SK-BR-3 viability, CellTiter-Glo luminescence, at 10 µM, stronger effect = lower value. On the technique in general: ATP-based viability assays read luminescence as a measure of living cells.
Assay [2] in a line: HUVEC growth inhibition – cell-based, human, primary screen (AID 575;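 active = viability at or below 30% in both replicate assays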;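 also: 100% = median of untreated cell wells with 0.1% DMSO on each plate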). To be noted: HUVEC proliferation, CellTiter-Glo luminescence, 72 h; at 10 µM; stronger effect = lower value. Put shortly: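 Timing: 72 h treatment at 37 °C; material: HUVEC primary cells; technique: CellTiter-Glo luminescence measuring cellular ATP; controls: vehicle and MePR control wells; measure: percent of median DMSO-control luminescence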

The nature of assay [3]: H69AR cell proliferation blockers – human, duplicate replicates, primary screen (AID 580;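 active = viability at or under a set limit in both replicates, limit being median viability minus 3 SD, cut at about 48% in these data, passing the limit was not always enough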;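 also: 100% = mean luminescence of untreated wells and 0% = no signal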). The settings on record: H69AR lung tumor cells viability, ATP luminescence, 72 h; at 10 µM; stronger effect = lower value.
A short description of assay [4]: MRP1 drug-resistance reversers in H69AR cells – cell-based, doxorubicin co-treatment, pilot screen (AID 601). The settings on record: CellTiter-Glo, 72 h, at 10 µM; for differential viability (reversal): stronger effect = higher value.
Assay [5] in a line: yeast transport mutant growth inhibition pilot in 384-well plates, post-Golgi transport modulator project (AID 636; in the data active = inhibition above about 31%). To be noted: absorbance 615 nm, about 18 h, stronger effect = higher value.
The nature of assay [6]: growth suppression of yeast trafficking mutant, preliminary HTS, modulators of trafficking downstream of Golgi apparatus project, 1536-format plate, OD 615 nm (AID 637; in the data active = inhibition above about 30%). To be noted: yeast transport mutant growth, absorbance 615 nm, 18 h; stronger effect = higher value.
Setting [7] is: H69AR cells + 2 uM doxorubicin, measured here: viability with 2 uM doxorubicin, stronger effect = lower value.
Where [8] appears, read: H69AR cells, compound alone cytotoxicity.

Regarding `NCCCCCc1nnc(SC/C=C/c2ccccc2)o1`, the viability in assay [1] was 99% (inactive); in assay [2] it was 73.8% (inactive); in assay [3], 89.9% (inactive); in assay [4] (setting [7]), 86.9%; in assay [4] (setting [8]), 89.9%. Besides, in assay [4] (H69AR cells + 2 uM doxorubicin), the differential viability (reversal) is 3.04% (inactive). The inhibition in assay [5] is -6.85% (inactive); in assay [6] it was 18.2% (inactive).

With `C[C@]12CC[C@@H]3c4ccc(O)cc4C(=O)C[C@H]3[C@@H]1CC[C@@H]2O`, the viability in assay [1] is 103% (inactive); in assay [2], 89.2% (inactive); in assay [3], 80.6% (inactive); in assay [4] (setting [7]), 78.2%; in assay [4] (setting [8]), 80.6%. Also, the differential viability (reversal) in assay [4] (H69AR cells + 2 uM doxorubicin) was 2.45% (inactive). Also, the inhibition was -0.39% (inactive) in assay [5] and 2.67% (inactive) in assay [6].

On to `Cc1csc(NC(=O)CCn2c(=O)oc3ccccc32)n1`, for which the viability is 91% (inactive) in assay [1]; 98.8% (inactive) in assay [2]; 94.4% (inactive) in assay [3]; 84.5% in assay [4] (setting [7]); 94.4% in assay [4] (setting [8]). For the same compound, the differential viability (reversal) in assay [4] (H69AR cells + 2 uM doxorubicin) is 9.97% (inactive). The inhibition was -5.95% (inactive) in assay [5] and 1.45% (inactive) in assay [6].

On to `CCn1cc(C2Nc3ccccc3C(=O)N2O)c(C)n1` (stereo unspecified), for which the viability in assay [1] is 93% (inactive); in assay [2], 126% (inactive); in assay [3], 90% (inactive); in assay [4] (setting [7]) it was 90.5%; in assay [4] (setting [8]), 90%. In addition, the differential viability (reversal) in assay [4] (H69AR cells + 2 uM doxorubicin) was -0.465% (inactive). Further, the inhibition in assay [5] is -5.27% (inactive); in assay [6], -2.91% (inactive).

Take `Cc1cc(C)cc(NC(=O)CN(C)S(=O)(=O)c2cnc[nH]2)c1`: the viability in assay [1] was 113% (inactive); in assay [2], 104% (inactive); in assay [3] it was 100% (inactive); in assay [4] (setting [7]), 91.3%; in assay [4] (setting [8]), 100%. Moreover, in assay [4] (H69AR cells + 2 uM doxorubicin), the differential viability (reversal) was 8.86% (inactive). The results for the inhibition in assay [5] and in assay [6] were -2.13% (inactive) and -6.36% (inactive), respectively.

For `COc1cc(NC(=O)CSCc2cnn(-c3ccccc3)c2-n2cccc2)cc(OC)c1`, the viability in assay [1] was 103% (inactive); in assay [2], 67.9% (inactive); in assay [3], 80.6% (inactive); in assay [4] (setting [7]), 75.3%; in assay [4] (setting [8]), 80.6%. Also, the differential viability (reversal) in assay [4] (H69AR cells + 2 uM doxorubicin) is 5.25% (inactive). The inhibition is -4.46% (inactive) in assay [5] and -4.18% (inactive) in assay [6].

In the case of `Cc1cccc(NC(=O)CC2CCC2)c1`, the viability is 87% (inactive) in assay [1]; 102% (inactive) in assay [2]; 99.8% (inactive) in assay [3]; 103% in assay [4] (setting [7]); 99.8% in assay [4] (setting [8]). Also, the differential viability (reversal) in assay [4] (H69AR cells + 2 uM doxorubicin) was -2.9% (inactive). Besides, the inhibition was -5.75% (inactive) in assay [5] and 4.55% (inactive) in assay [6].

Regarding `COc1ccc(-c2nsc(SCC(=O)Nc3cc(C)on3)n2)cc1`, the viability in assay [1] is 79% (inactive); in assay [2] it was 79.4% (inactive); in assay [3], 84.8% (inactive); in assay [4] (setting [7]) it was 90.2%; in assay [4] (setting [8]) it was 84.8%. For the same compound, the differential viability (reversal) in assay [4] (H69AR cells + 2 uM doxorubicin) was -5.36% (inactive). For the same compound, the inhibition in assay [5] is -5.07% (inactive); in assay [6], 3.09% (inactive).

Consider `COc1ccc(Cn2nnnc2C(c2ccccn2)N2CCN(c3cc(Cl)ccc3C)CC2)cc1` (stereo unspecified), for which the viability in assay [1] is 101% (inactive); in assay [2], 73.1% (inactive); in assay [3], 77.3% (inactive); in assay [4] (setting [7]) it was 85%; in assay [4] (setting [8]), 77.3%. Further, the differential viability (reversal) in assay [4] (H69AR cells + 2 uM doxorubicin) is -7.71% (inactive). Besides, the inhibition in assay [5] is -2.43% (inactive); in assay [6] it was 31.6% (active).

As for `C=CCc1ccccc1OCC(O)CNC(C)C` (stereo unspecified), the viability in assay [1] was 82% (inactive); in assay [2], 70.1% (inactive); in assay [3] it was 91.3% (inactive); in assay [4] (setting [7]), 100%; in assay [4] (setting [8]) it was 91.3%. Moreover, the differential viability (reversal) in assay [4] (H69AR cells + 2 uM doxorubicin) is -8.68% (inactive). Also, the inhibition in assay [5] is -2.34% (inactive); in assay [6], 1.67% (inactive).

With `Cc1nc(-c2coc3cc(OCC(=O)O)ccc3c2=O)cs1`, the viability was 93% (inactive) in assay [1]; 107% (inactive) in assay [2]; 90.5% (inactive) in assay [3]; 89% in assay [4] (setting [7]); 90.5% in assay [4] (setting [8]). In addition, the differential viability (reversal) in assay [4] (H69AR cells + 2 uM doxorubicin) is 1.5% (inactive). Moreover, the inhibition in assay [5] was -5.14% (inactive); in assay [6], -7.64% (inactive).

In the case of `COc1c2occc2c(OC)c2c(=O)cc(C)oc12`, the viability in assay [1] was 87% (inactive); in assay [2] it was 67.9% (inactive); in assay [3], 91.2% (inactive); in assay [4] (setting [7]), 92.8%; in assay [4] (setting [8]), 91.2%. Also, in assay [4] (H69AR cells + 2 uM doxorubicin), the differential viability (reversal) is -1.66% (inactive). For the same compound, the inhibition is 0.13% (inactive) in assay [5] and -5.17% (inactive) in assay [6].

The viability is a read-out of living cells in per cent, often relative to untreated cells. For orientation: inhibition means the change of the read-out against control, counted positive when it falls.
